# Published values pooled from the literature.
# Protocols differ between the studies behind these lines.
Structure (SMILES),species,matrix,route,dose,setting,half-life
Cc1nc(-c2cnc(NC(C)C)n(C)c2=O)ccc1Oc1ccnc(-c2cnn(C)c2)c1,female mouse,plasma,oral,30 mg/kg,single dose,921 min
Cc1ccc2cncc(N3CCc4c(cc(Cn5ccnc5)cc4-c4cn(C)nc4C(F)(F)F)C3=O)c2c1,male CD-1 mouse,plasma,intravenous,3 mg/kg,,90 min
COc1ccc(C(O)COc2ccc(-c3csc(-c4ccc(OCC(O)c5ccc(OC)c(OC)c5)cc4)n3)cc2)cc1OC (stereo not shown),C57BL/6 mouse,plasma,intravenous,3 mg/kg,,180 min
CN1CCC[C@H](CN2c3ccccc3Sc3ccccc32)C1.Cl,mouse,plasma,oral,64 mg/kg,single dose,262 min
CCc1cc(OC)c2nccc(N3CCc4c(cc(Cn5ccnc5)cc4-c4cn(C)nc4C(F)(F)F)C3=O)c2c1,male CD-1 mouse,plasma,oral,50 mg/kg,,66 min
CC(C)(C)c1ccc(O)c(CN(Cc2cc(C(C)(C)C)ccc2O)C2CCC(NC(N)=O)CC2)c1 (stereo not shown),male C57BL/6 mouse,plasma,intraperitoneal,25 mg/kg,single dose,144 min
Cn1cnc2c(F)c(Nc3ccc(Br)cc3Cl)c(C(=O)NOCCO)cc21,nude mouse,tumour,oral,10 mg/kg,"single dose, tumour-bearing",222 min
CC=Cc1ccc(O)c(OC)c1,mouse,plasma,intranasal,100 mg/kg,,18.1 min
CCc1ccc(Cc2cc([C@@H]3O[C@H](CO)[C@@H](O)[C@H](O)[C@H]3O)cc3c2CCC3)cc1,male C57BL/6 mouse,plasma,oral,1 mg/kg,,180 min
CC[C@H](C)[C@@H]1NC(=O)[C@@](C)(NC(=O)[C@H](CCCNC(=N)N)NC(=O)[C@H](CC(C)C)NC(=O)[C@@H](NC(=O)[C@H](CCC(N)=O)NC(=O)[C@H](CC(C)C)NC(C)=O)[C@@H](C)O)CCCC=CCCC[C@@](C)(C(=O)N[C@@H](CC(C)C)C(=O)N[C@@H](Cc2ccc3ccccc3c2)C(N)=O)NC(=O)[C@H](CCCNC(=N)N)NC(=O)[C@H](CCC(N)=O)NC1=O,male BALB/c mouse,plasma,intravenous,5 mg/kg,,84 min
